An excerpt weighted towards active compounds, which were near 2.1% of everything screened.
RanGTP-Impb inh: disruptors of Ran-importin-beta complex formation – biochemical, FRET, CFP-Ran, YFP-importin-beta, homogeneous, primary screen | cell-free CFP-Ran/YFP-importin-beta FRET ratio | inhibition, % (no concentration beside the values) | actives 1.1% (n = 300,000) | AID 2216;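 active = more than half of the replicate wells show a fall in the fluorescence ratio signal beyond about 16%, limit read from the data, passing the limit was not always enough; inconclusive = exactly half of the replicate wells pass the set limit; inactive = fewer than half of replicates pass the limit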
TbHK1 inh: blocks Trypanosoma brucei hexokinase 1 activity; actives 0.11% (n = 220,000); recombinant TbHK1, G6PDH-coupled NADH A340; AID 1430; inhibition, % at 10 µM;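 active = inhibition of 50% or more in the single-dose primary screen; inactive = inhibition below 50%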
Runt-CBFb FRET: inhibitors of human RUNX1 Runt domain binding to CBFb. Q01196+Q13951. Cerulean-Runt/Venus-CBFb FRET ratio 530/480, 1 h. inhibition, % at 20 µM. actives 0.46% (n = 220,000);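 active = inhibition over about 50% at 20 µM in the single-dose screen, limit read from the data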
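Buffer or medium: Tris pH 7.5 buffer with BSA. Assay system: Cerulean-labeled Runt domain protein. Amount: each fluorescent fusion protein 100 nM. Read-out basis: loss of energy transfer signal. Incubation: 1 h compound exposure, room temperature. Probe or stimulus: Venus-CBFb binding partner, 100 nM. Detection: FRET, excitation 422 nm, emission at 530 and 480 nm.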
Runt-SMMHC FRET: blocks binding of human RUNX1 Runt domain to CBFb-SMMHC | Q01196+Q13951 | Cerulean-Runt/Venus-CBFb-SMMHC FRET ratio 530/480, 1 h | inhibition, % at 20 µM | actives 0.74% (n = 220,000) | AID 1434;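 active = mean inhibition across duplicate retests at 20 µM reaching about 50%, limit read from the data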;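 note: inhibitors lower the FRET ratio by blocking Runt binding to CBFb-SMMHC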
p97 ATPase inh: inhibitors of human p97 ATPase; P55072; recombinant p97 ATPase, Kinase-Glo ATP luminescence, 3 h; inhibition, % at 8 µM; actives 0.42% (n = 220,000); AID 1481; in the data active = inhibition above about 15%
Hck-Nef inh: blocks Nef-activated human Hck kinase; P08631; Recombinant Hck-YEEI plus Nef, Z-Lyte FRET kinase assay; inhibition, % at 20 µM; actives 0.68% (n = 220,000); AID 463187;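 active = Hck-Nef kinase inhibition above about 50%, limit read from the data; inactive = inhibition below that limit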
Numbers stand for hits; 0 = inactive; ? = inconclusive; - = no result given.

SMILES | RanGTP-Impb inh | TbHK1 inh | Runt-CBFb FRET | Runt-SMMHC FRET | p97 ATPase inh | Hck-Nef inh
COc1cccc(C2C(C#N)=C(N)Oc3cc(N)ccc32)c1OC (stereo unspecified) | 105 | 0 | 72 | 100 | 0 | 0
COc1ccc(CN(CC2CCC(C(=O)O)CC2)C(=S)Nc2cccc(C)c2)cc1 (stereo unspecified) | 0 | 0 | 0 | 0 | 0 | 0
COc1cc(NS(=O)(=O)c2ccc(N/C=C\C(=O)c3ccc(F)cc3)cc2)nc(OC)n1 | 0 | 0 | 0 | 72 | 0 | 0
Cc1c(CC=C(Cl)Cl)c(=O)[nH]c2c(C)cccc12 | 0 | 0 | 0 | 0 | 0 | 0
N=c1c(C(=O)NC2CCCCC2)cc2c(=O)n3ccccc3nc2n1CCc1ccccc1 | 160.7 | - | - | - | - | -
CC(C)OC(=O)c1cc(C(=O)c2cc(Br)ccc2O)coc1=N | 0 | 0 | 0 | 0 | 0 | 0
CCC(C)NC(=O)c1cc(S(=O)(=O)N2CCCCC2)c[nH]1 (stereo unspecified) | 0 | - | - | - | - | -
COC(=O)/C(=C\C(=O)c1ccccc1)Nc1cccc(C(F)(F)F)c1 | 0 | 0 | 0 | 0 | 0 | 0
CC1=NN(C(=O)COc2ccc(C)c(C)c2)C(O)(c2ccccc2)C1 (stereo unspecified) | 22 | 0 | 0 | 0 | 0 | 0
CCOC(=O)C1C(=O)C=C(c2ccc(C)cc2)CC1c1cccc([N+](=O)[O-])c1 (stereo unspecified) | 0 | 0 | 0 | 0 | 0 | 0
Cc1cc(NCCCCO)n2c(nc3ccccc32)c1C#N | 38.3 | 0 | 0 | 0 | 0 | 59.3
CCOC(=O)C1=C(C)OC(N)=C(C#N)C1c1ccc(C)s1 (stereo unspecified) | 0 | 0 | 0 | 0 | 0 | 0
CCCCn1c(=NC(C)=O)c(C#N)cc2c(=O)n3cccc(C)c3nc21 | 85 | - | - | - | - | -
CCOC(=O)c1c(N)n(C2CC(C)(C)NC(C)(C)C2)c2nc3ccccc3nc12 | ? | 0 | 0 | 93.9 | 0 | 0
COCCNC(=O)/C(C#N)=C/c1ccc(N2CCOCC2)o1 | 50.5 | 0 | 0 | 0 | 0 | 0
CCCc1cc(Nc2c(C)n(C)n(-c3ccccc3)c2=O)n2c(nc3ccccc32)c1C#N | 107.4 | 0 | 0 | 0 | 0 | 0
O=C1OC(c2cccs2)=N/C1=C/c1ccc(-c2cccc(C(=O)O)c2)o1 | - | 0 | 0 | 0 | 0 | 116
Cc1cc(C)cc(NC(=O)CCn2ccnc2)c1 | 0 | - | - | - | - | -
COc1ccc2nc(NCCNC(=S)NCCCN3CCOCC3)c(C#N)cc2c1 | 0 | 0 | 0 | 93 | 0 | 0
CN(C(=O)COc1ccc(-c2nnco2)cc1)C1CCS(=O)(=O)C1 (stereo unspecified) | 0 | - | - | - | - | -
Cc1c(C)c2cc(Cl)c(O)c(CN3CCN(C)CC3)c2oc1=O | 0 | 0 | 95.6 | 126.6 | 0 | 66.4
O=C(Nc1nnc(-c2ccc(Cl)cc2)o1)C1CCCCC1 | 0 | 0 | 0 | 0 | - | 0
N#Cc1cc2c(=O)n3ccccc3nc2n(Cc2cccnc2)c1=N | - | 0 | - | - | 0 | 0
CCOc1ccc(CCNC(=O)COC(=O)c2cccnc2OCC)cc1OCC | 20 | 0 | 0 | 0 | 0 | 0
COc1cc(-n2nc(C)c3c2OC(N)=C(C#N)C3c2ccccc2)c(Cl)c(Br)c1O (stereo unspecified) | 65 | 0 | 0 | 0 | 0 | 0
SMILES | RanGTP-Impb inh | TbHK1 inh | Runt-CBFb FRET | Runt-SMMHC FRET | p97 ATPase inh | Hck-Nef inh
O=C(CCc1ccc(CCC(=O)c2cccs2)s1)c1cccs1 | 0 | 0 | 0 | 0 | 0 | 0
CC(C)OCCCn1c(=NC(=O)c2cccs2)c(C#N)cc2c(=O)n3ccccc3nc21 | 103 | 0 | 77 | 81 | 0 | 0
Cc1ccc(-n2nc(C)c(NS(=O)(=O)c3ccccc3)c2C)cc1C | 36 | 0 | 0 | 0 | 0 | 0
CC(=O)Nc1ccc(C23CC4CC(CC(C4)C2)C3)cc1 | 26 | - | - | - | - | -
O=C(NC1CCCC1)c1sc(=S)n2c1[nH]c(=O)c1ccccc12 | 0 | 0 | 0 | 0 | 0 | 0
CCN(CC)CCCCCC(=O)Nc1ccccc1C(=O)Nc1ccccc1 | 0 | - | - | - | - | -
COC(=O)Cn1c(=NC(=O)c2ccc(S(=O)(=O)N3CCc4ccccc4C3)cc2)sc2cc(OC)ccc21 | 23 | 0 | 0 | 0 | 0 | 0
CCCCC(=O)Nc1cccc(NC(=O)c2ccc(Br)o2)c1 | 38 | 0 | 0 | 0 | 0 | 0

Bioassay records: PubChem BioAssay, several laboratories
